Data: ChEMBL document CHEMBL1129790 (J Med Chem, 1996)
pEC50, pIC50: −log10 of the molar value.

Legend:
[1] = target: Glutamate receptor ionotropic, kainate; experiment: Affinity value against Ionotropic glutamate receptor kainate using [3H]-kainic acid in selective radioligand binding assay.; type: protein-complex assay
Method in brief: (§1)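 Displacement of the ionotropic radioligands ([3H]CGS19755 for NMDA, [3H]AMPA for AMPA, [3H]kainate for kainate sites) in rat forebrain membranes in vitro. Compounds were tested up to 100 μM, with IC50 as the read-out.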

[2] = In vitro ability to displace [3H]glutamate binding to metabotropic glutamate receptors in rat forebrain membranes; type: cell membranes, Membrane
Method in brief: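 Radioligand displacement of ACPD-sensitive [3H]glutamate binding to metabotropic glutamate receptors in rat forebrain membranes in vitro. IC50 is reported as mean ± error.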

[3] = target: Glutamate receptor ionotropic, AMPA (Rattus norvegicus, UniProt P19490+P19491+P19492+P19493); experiment: Affinity against Ionotropic glutamate receptor AMPA using [3H]AMPA in selective radioligand binding assay; type: protein-complex assay; method in brief: as §1
Glutamate NMDA receptor = experiment: Affinity value against N-methyl-D-aspartate (NMDA) receptor using [3H]-CGS- 19755 in glutamate radioligand binding assay.; type: protein-complex assay
Method in brief: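 Displacement of the ionotropic radioligands ([3H]CGS19755 for NMDA, [3H]AMPA for AMPA, [3H]kainate for kainate sites) in rat forebrain membranes in vitro.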

Rattus norvegicus [4] = species: Rattus norvegicus; experiment: Inhibition of forskolin-stim cAMP formation in cross-chopped slices of the adult rat cerebral cortex.; type: functional
Rattus norvegicus [5] = species: Rattus norvegicus; experiment: Augmentation of AMPA-induced excitation after Microelectrophoretic application to intact rat spinal neuron; type: functional
Method in brief: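 Female Wistar rats (200–230 g) under pentobarbitone Na (60 mg/kg ip initially, supplemented ip as needed) with lumbar laminectomy. A seven-barrel glass microelectrode in spinal gray matter recorded single-neuron firing during timed intermittent AMPA ejection (barrel 10 mM in 200 mM NaCl, pH 7.4). Agonists (barrel 25 mM in 175 mM NaCl, pH 7.4) were ejected in varied order across cells. Response reported as % increase over control, mean ± SEM.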

Rattus norvegicus [6] = species: Rattus norvegicus; experiment: Stimulation of [3H]IP (tritiated inositol monophosphate) formation in cross-chopped slices of the neonata rat cerebral cortex.; type: functional
Mus musculus = experiment: Dose dependent blocking of limbic seizures induced by compound 1 by systemically administrating intraperitoneally

| SMILES | pIC50 [1] | pIC50 [2] | pIC50 [3] | pIC50 (Glutamate NMDA receptor) | pEC50 (Rattus norvegicus [4]) | Increase (Rattus norvegicus [5]) | pEC50 (Rattus norvegicus [6]) | EC50 (Mus musculus) |
| --- | --- | --- | --- | --- | --- | --- | --- | --- |
| N[C@]1(C(=O)O)CN[C@H](C(=O)O)C1 | < 4.00 | < 4.00 | < 4.00 | < 4.00 |  |  |  |  |
| N[C@]1(C(=O)O)CN[C@@H](C(=O)O)C1 | < 4.00 | < 4.00 | < 4.00 |  |  |  |  |  |
| N[C@@]1(C(=O)O)CC[C@@H](C(=O)O)C1 | < 4.00 | 4.99 | < 4.00 | < 4.00 | 5.09 | 95% | 4.56 |  |
| N[C@@]1(C(=O)O)CN[C@@H](C(=O)O)C1 | < 4.00 | 5.19 | < 4.00 | < 4.00 | 4.84 | 52% |  | 271 mg/kg |
| N[C@@]1(C(=O)O)CN[C@H](C(=O)O)C1 | < 4.00 | < 4.00 | < 4.00 | 4.62 |  |  |  |  |
